Calls of active or inactive are those of the source. The calls are words filed in the database; no cut-off is given here.
What was measured:
[1] = Antiproliferative activity against human DU145 cells after 48 hrs by sulforhodamine B assay; assay type: functional, cell-based; details: DU-145, 48 h
Method in brief: (§1)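 Sulforhodamine B assay. DU 145 cells in IMEM/10% FBS and PC-3 cells in RPMI-1640/10% FBS, both kept at 37 °C with 5% CO2, seeded at predetermined densities and left to adhere overnight. Cells exposed 48 h to a concentration range or DMSO vehicle, then TCA-fixed and SRB-stained. Bound dye dissolved in Tris and read at 560 nm.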

[2] = Antiproliferative activity against human PC3 cells after 48 hrs by sulforhodamine B assay; assay type: functional, cell-based; details: PC-3, 48 h
[3] = test system: DU-145; experiment: Ratio of IC50 for human PC3 cells to IC50 for human DU145 cells; assay type: functional
[4] = Cytotoxicity against human DU145 cells assessed as reduction in cell density at 61.3 uM after 48 hrs by sulforhodamine B assay relative to control; assay type: functional; details: DU-145, 48 h; method in brief: as §1
[5] = Cell cycle arrest in human DU145 cells assessed as accumulation at G0/G1 phase at 5 times antiproliferative IC50 after 16 to 23 hrs by propidium iodide staining based flow cytometry (reference value: 50.4 +/- […]%); assay type: functional; details: DU-145
[6] = Cytotoxicity against human PC3 cells assessed as reduction in cell density after 48 hrs by sulforhodamine B assay relative to control; assay type: functional, PC-3; method in brief: as §1
[7] = Cytotoxicity against human DU145 cells assessed as reduction in cell density after 48 hrs by sulforhodamine B assay relative to control; assay type: functional, DU-145; method in brief: as §1
[8] = (§2) Inhibition of colony formation in human DU145 cells at antiproliferative IC90 incubated for 4 hrs followed by compound washout measured after 7 to 9 days by crystal violet staining based clonogenic assay relative to control; assay type: functional, DU-145
Method in brief: (§3)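 DU 145 cells plated at 150 per 60 mm plate and left to adhere about 24 h. Cells treated 4 h at the IC90 concentration, washed with fresh medium, then grown 7−9 days drug-free. Colonies stained with 0.5% crystal violet in 20% methanol, counted by imaging, and compared with vehicle-treated controls.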

[9] = Cell cycle arrest in human DU145 cells assessed as accumulation at S phase at 5 times antiproliferative IC50 after 16 to 23 hrs by propidium iodide staining based flow cytometry (reference value: 27.8 +/- 1%); assay type: functional; details: DU-145
Method in brief: (§4)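 Cells harvested on ice, stained with Krishan's reagent (propidium iodide), and DNA content read by flow cytometry. Phase percentages derived from DNA histograms. n = 2–3 per compound, n = 5 for vehicle; error bars are SEM.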

[10] = Cell cycle arrest in human DU145 cells assessed as accumulation at G2/M phase at 5 times antiproliferative IC50 after 16 to 23 hrs by propidium iodide staining based flow cytometry (reference value: 21.8 +/- 1.5%); assay type: functional; details: DU-145; method in brief: as §4
[11] = test system: DU-145; experiment: Disruption of mitotic spindle in human DU145 cells assessed as elongated and curved morphology at 5 times antiproliferative IC50 after 16 to 18 hrs by DAPI staining based immunofluorescence microscopy; assay type: functional, cell-based
Method in brief: (§5)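 Cells fixed in ice-cold methanol, then stained with anti-β-tubulin and FITC secondary antibody; DNA stained with DAPI. Spindle morphology, metaphase DNA alignment and interphase microtubules assessed by fluorescence microscopy.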

[12] = test system: DU-145; experiment: Disruption of mitotic spindle in human DU145 cells assessed as incorrect alignment of DNA at metaphase at 5 times antiproliferative IC50 after 16 to 18 hrs by DAPI staining based immunofluorescence microscopy; assay type: functional, cell-based; method in brief: as §5
[13] = molecular target: T1, Tubulin (Sus scrofa) (UniProt P02554+P02550); experiment: Induction of porcine brain tubulin polymerization at 2 uM incubated for 1 hr by turbidimetric assay
T1 sequence (P02550 whole entry, looked up): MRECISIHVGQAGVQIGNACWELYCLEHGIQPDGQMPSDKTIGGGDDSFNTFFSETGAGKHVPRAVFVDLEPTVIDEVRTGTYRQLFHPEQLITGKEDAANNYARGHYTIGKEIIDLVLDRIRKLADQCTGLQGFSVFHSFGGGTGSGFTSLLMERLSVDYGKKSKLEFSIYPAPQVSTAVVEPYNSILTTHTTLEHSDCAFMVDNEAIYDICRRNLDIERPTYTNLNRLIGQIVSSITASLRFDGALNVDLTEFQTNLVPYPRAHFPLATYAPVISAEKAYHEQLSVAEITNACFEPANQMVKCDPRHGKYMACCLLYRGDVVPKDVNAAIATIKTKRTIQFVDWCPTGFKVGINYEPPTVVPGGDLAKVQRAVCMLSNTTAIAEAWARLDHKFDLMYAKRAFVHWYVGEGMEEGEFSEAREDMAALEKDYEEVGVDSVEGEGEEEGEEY
T1 sequence (P02554 whole entry, looked up): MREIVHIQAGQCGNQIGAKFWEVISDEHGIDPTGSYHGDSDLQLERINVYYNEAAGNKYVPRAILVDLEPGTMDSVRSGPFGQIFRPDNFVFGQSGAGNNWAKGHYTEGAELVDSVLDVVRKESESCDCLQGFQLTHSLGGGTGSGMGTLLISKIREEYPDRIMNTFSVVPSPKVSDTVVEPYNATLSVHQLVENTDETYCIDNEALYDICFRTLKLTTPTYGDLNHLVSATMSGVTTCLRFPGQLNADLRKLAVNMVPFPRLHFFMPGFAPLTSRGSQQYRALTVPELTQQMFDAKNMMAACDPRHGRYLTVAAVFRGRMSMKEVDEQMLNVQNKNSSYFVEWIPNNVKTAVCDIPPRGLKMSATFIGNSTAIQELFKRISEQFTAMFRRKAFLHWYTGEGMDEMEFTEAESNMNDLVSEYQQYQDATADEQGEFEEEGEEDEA
Method in brief: (§6)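 Purified porcine brain tubulin (2 mg/mL) in GPEM buffer with 1 mM GTP, polymerized for 1 h at 37 °C with 1% DMSO vehicle or compound at 2 or 20 μM. Turbidity followed as absorbance at 340 nm; initial rate and total polymer assessed.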

[14] = molecular target: T1, Tubulin (Sus scrofa); experiment: Induction of porcine brain tubulin polymerization at 20 uM incubated for 1 hr by turbidimetric assay; method in brief: as §6
[15] = molecular target: T2, Mitogen-activated protein kinase; ERK1/ERK2 (Homo sapiens) (UniProt P27361+P28482); experiment: Activation of ERK1/2 in human DU145 cells assessed as increase in phosphorylation at Thr202/Tyr204 residue at antiproliferative IC90 after 4 hrs by fluorescence based intracellular signaling array method; assay type: cell-based; details: DU-145
T2 sequence (P27361 whole entry, looked up): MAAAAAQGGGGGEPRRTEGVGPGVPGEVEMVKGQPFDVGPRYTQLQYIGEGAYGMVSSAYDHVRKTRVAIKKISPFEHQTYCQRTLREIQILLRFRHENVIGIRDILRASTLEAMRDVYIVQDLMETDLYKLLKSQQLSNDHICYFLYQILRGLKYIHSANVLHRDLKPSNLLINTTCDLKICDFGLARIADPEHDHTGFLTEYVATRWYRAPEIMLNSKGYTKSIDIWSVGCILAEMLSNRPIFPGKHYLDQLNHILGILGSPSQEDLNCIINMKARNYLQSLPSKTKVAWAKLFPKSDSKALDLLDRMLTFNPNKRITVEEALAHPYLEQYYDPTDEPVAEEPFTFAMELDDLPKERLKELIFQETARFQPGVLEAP
T2 sequence (P28482 whole entry, looked up): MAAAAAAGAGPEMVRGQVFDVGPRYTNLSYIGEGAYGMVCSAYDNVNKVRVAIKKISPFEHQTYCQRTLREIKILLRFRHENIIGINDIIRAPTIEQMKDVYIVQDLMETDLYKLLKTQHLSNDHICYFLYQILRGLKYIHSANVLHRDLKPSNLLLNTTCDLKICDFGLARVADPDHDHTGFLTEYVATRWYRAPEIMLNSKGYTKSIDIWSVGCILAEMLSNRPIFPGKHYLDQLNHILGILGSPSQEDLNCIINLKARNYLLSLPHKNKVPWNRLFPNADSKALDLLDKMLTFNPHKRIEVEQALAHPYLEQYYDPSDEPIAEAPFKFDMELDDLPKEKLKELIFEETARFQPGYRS
Method in brief: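 PathScan intracellular signaling array with fluorescent read-out. DU 145 cells treated for 4 h; lysates made with cell extraction buffer plus protease inhibitors, as for Western blots. Phospho-Erk1/2 at Thr202/Tyr204 scored.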

[16] = molecular target: T2, Mitogen-activated protein kinase; ERK1/ERK2 (Homo sapiens); experiment: Increase in ERK1/2 phosphorylation in human DU145 cells at antiproliferative IC90 after 2 to 18 hrs by Western blot analysis; assay type: cell-based; details: DU-145
Method in brief: (§7)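 Equal protein run on SDS-PAGE and blotted to membrane. Probed with phospho-p44/42 and total p44/42 antibodies (1:1000) and HRP secondaries (1:5000), then quantified by densitometry.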

[17] = Cytotoxicity against human PC3 cells assessed as reduction in cell density at 12.5 uM after 48 hrs by sulforhodamine B assay relative to control; assay type: functional; details: PC-3, 48 h; method in brief: as §1
[18] = Cytotoxicity against human DU145 cells assessed as reduction in cell density at 12.5 uM after 48 hrs by sulforhodamine B assay relative to control; assay type: functional; details: DU-145, 48 h; method in brief: as §1
[19] = test system: DU-145; experiment: as §2; assay type: functional; method in brief: as §3
[20] = test system: DU-145; experiment: Effect on interphase microtubule in human DU145 cells at 5 times antiproliferative IC50 after 16 to 18 hrs by DAPI staining based immunofluorescence microscopy; assay type: functional, cell-based; method in brief: as §5
[21] = molecular target: T2, Mitogen-activated protein kinase; ERK1/ERK2 (Homo sapiens); experiment: Increase in ERK1/2 phosphorylation in human DU145 cells at antiproliferative IC90 up to 2 hrs by Western blot analysis; assay type: cell-based; details: DU-145; method in brief: as §7
[22] = Cytotoxicity against human PC3 cells assessed as reduction in cell density at 61.7 uM after 48 hrs by sulforhodamine B assay relative to control; assay type: functional; details: PC-3, 48 h; method in brief: as §1
[23] = Cytotoxicity against human DU145 cells assessed as reduction in cell density at 61.7 uM after 48 hrs by sulforhodamine B assay relative to control; assay type: functional; details: DU-145, 48 h; method in brief: as §1
[24] = test system: DU-145; experiment: Disruption of mitotic spindle in human DU145 cells assessed as elongated and curved morphology at 2 times antiproliferative IC50 after 16 to 18 hrs by DAPI staining based immunofluorescence microscopy; assay type: functional, cell-based; method in brief: as §5
[25] = test system: DU-145; experiment: Disruption of mitotic spindle in human DU145 cells assessed as incorrect alignment of DNA at metaphase at 2 times antiproliferative IC50 after 16 to 18 hrs by DAPI staining based immunofluorescence microscopy; assay type: functional, cell-based; method in brief: as §5
[26] = molecular target: T1, Tubulin (Sus scrofa); experiment: Effect on total porcine brain tubulin polymer level at 20 uM incubated for 1 hr by turbidimetric assay; method in brief: as §6

Structure (SMILES) | IC50 [1] | IC50 [2] | Ratio IC50 [3] | Activity [5] | inhibition (INH) [6] | inhibition (INH) [7] | inhibition (INH) [8] | Activity [9] | Activity [10] | Activity [11] | Activity [12] | Activity [13] | Activity [14] | Activity [15] | Activity [16] | further results
CC(=O)O[C@H]1C(=O)[C@@]2(C)[C@H]([C@H](OC(=O)c3ccccc3)[C@]3(O)C[C@H](OC(=O)[C@H](O)[C@@H](NC(=O)c4ccccc4)c4ccccc4)C(C)=C1C3(C)C)[C@]1(OC(C)=O)CO[C@@H]1C[C@@H]2O [PACLITAXEL] | 0.0038 µM | – | – | – | – | – | – | – | – | – | – | – | – | – | – | –
CC(C)(O)C(O)Cc1c(O)ccc(C(=O)/C=C/c2ccccc2)c1O (stereo not drawn) | 25.5 µM | 35 µM | 1.4 | – | – | – | – | – | – | – | – | – | – | – | – | inhibition at 61.3 µM [4]: 46%
C=C1C(=O)O[C@H]2C/C(COC(=O)C(C)C)=C/CC[C@]3(C)O[C@H]3[C@@H](O)[C@H]12 | 1.7 µM | 4.7 µM | 2.8 | 34.4% | 30% | 20% | 42% | 31.2% | 34.5% | Active | Active | inactive | inactive | Active | Active | –
CC(C)[C@@H]1CC[C@@]2(C)CCC[C@@](C)(O)[C@@H]2[C@@H]1OC(=O)/C=C/c1ccc(O)cc1 | 5.2 µM | 4 µM | 0.77 | 51.5% | – | – | – | 24.9% | 23.5% | inactive | – | – | – | Active | inactive | inhibition at 12.5 µM [17]: 84%; inhibition at 12.5 µM [18]: 84%; inhibition [19]: inactive; Activity [20]: inactive
C=C(C)C(=O)OC/C1=C\CC[C@]2(C)O[C@H]2[C@@H](O)[C@@H]2C(=C)C(=O)O[C@H]2C1 | 3.7 µM | 12 µM | 3.2 | 32.8% | 30% | 20% | 23% | 32.7% | 34.5% | Active | Active | inactive | inactive | Active | – | Activity [21]: Active
C=C(C)C(O)Cc1c(O)ccc(C(=O)/C=C/c2ccccc2)c1O (stereo not drawn) | 7 µM | 11 µM | 1.6 | 37.8% | – | – | 44% | 28.8% | 33.4% | – | – | inactive | Active | – | – | inhibition at 61.7 µM [22]: 84%; inhibition at 61.7 µM [23]: 84%; Activity [24]: Active; Activity [25]: Active; Activity [26]: inactive
C=C(C)C(=O)O[C@H]1C/C(C=O)=C\CC/C(C)=C/[C@H]2OC(=O)C(=C)[C@H]12 | 1.8 µM | 3 µM | 1.7 | 46.4% | 20% | 20% | 98% | 27.2% | 26.4% | Active | Active | inactive | inactive | Active | inactive | Activity [21]: Active

— ChEMBL document CHEMBL3813658, “Texas Native Plants Yield Compounds with Cytotoxic Activities against Prostate Cancer Cells” (J Nat Prod, 2016)
